Active and inactive are the calls of the source. No cut-off for these calls is given here. Residues, ends and D or L forms follow the SMILES beside them.
Columns and labels:
[1] = Chemical stability assessed as compound remaining after proteolytic cleavage after 2 hrs in presence of chymotrypsin; type: physicochemical; settings: read-out: Stability
Procedure, shortened: (§1)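 Each peptide at 0.76 mg/mL was incubated in PBS with 0.1 mg/mL chymotrypsin. Intact-peptide peak area was compared with an equivalent sample incubated in PBS alone.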

[2] = Chemical stability assessed as compound remaining after proteolytic cleavage after 20 hrs in presence of chymotrypsin; type: physicochemical; settings: read-out: Stability; procedure, shortened: as §1
[3] = Inhibition of amyloid beta (1 to 40) fibril formation by thioflavin T fluorescent dye assay
Procedure, shortened: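 Aβ1-40 fractions were dissolved in 30 mM Tris/HCl pH 7.4 at 20 °C, with or without a 10-fold molar excess of inhibitor. Aliquots taken at 0.5, 1.5, 6, 8, 15 and 24 h went into ThT in 50 mM Tris/HCl pH 8.0. Fluorescence was read at 485 nm (excitation 450 nm) at 20 °C. Percent inhibition is relative to the parent pentapeptide. Three experiments, each sample in triplicate.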

[4] = Inhibition of amyloid beta (1 to 40) aggregation assessed as inhibition of protofbril formation
Procedure, shortened: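 Lyophilised Aβ1-40 was incubated in 30 mM Tris/HCl pH 7.4 at 20 °C, with or without a 10-fold molar excess of inhibitor. Aliquots taken at 30 min and 24 h were frozen, lyophilised, gold sputter-coated and imaged by scanning electron microscopy for protofibrils.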

Compound | remaining at 2 h [1] [%] | remaining at 20 h [2] [%] | Activity [3] | Activity [4]
CC(C)C[C@H](NS(=O)(=O)CCN(C)C)C(=O)N1CCC[C@H]1C(=O)N[C@@H](Cc1ccccc1)C(=O)N[C@@H](Cc1ccccc1)C(=O)N[C@@H](CC(=O)O)C(N)=O (HELM PEPTIDE1{[CN(C)CCS(=O)(=O)[*:2]].L.P.F.F.D.[am]}$$$$V2.0) | 70 | 55 | Active | Active
CC(=O)N[C@@H](CC(C)C)C(=O)N1C[C@@H](c2ccccc2)[C@@H]1C(=O)N[C@@H](Cc1ccccc1)C(=O)N[C@@H](Cc1ccccc1)C(=O)N[C@@H](CC(=O)O)C(N)=O (HELM PEPTIDE1{[ac].L.[O=C([C@H]1[C@H](c2ccccc2)CN1[*:1])[*:2]].F.F.D.[am]}$$$$V2.0) | 35 | 15 | – | –
Ac-LPFFDLPFFD-NH2 | 22 | – | Active | –

Now from value to compound:

remaining at 2 h [1] [%] | remaining at 20 h [2] [%] | Activity [3] | Activity [4] | Compound
35 | 15 | – | – | CC(=O)N[C@@H](CC(C)C)C(=O)N1CCC[C@H]1CS(=O)(=O)N[C@@H](Cc1ccccc1)C(=O)N[C@@H](Cc1ccccc1)C(=O)N[C@@H](CC(=O)O)C(N)=O
35 | 15 | – | – | CC(=O)N[C@@H](CC(C)C)C(=O)N1CCC[C@H]1CC(=O)N[C@@H](Cc1ccccc1)C(=O)N[C@@H](Cc1ccccc1)C(=O)N[C@@H](CC(=O)O)C(N)=O (HELM PEPTIDE1{[ac].L.[O=C(C[C@@H]1CCCN1[*:1])[*:2]].F.F.D.[am]}$$$$V2.0)
35 | 15 | Active | – | CC(=O)N[C@@H](CC(C)C)C(=O)N1CC[C@H]1C(=O)N[C@@H](Cc1ccccc1)C(=O)N[C@@H](Cc1ccccc1)C(=O)N[C@@H](CC(=O)O)C(N)=O (HELM PEPTIDE1{[ac].L.[O=C([C@@H]1CCN1[*:1])[*:2]].F.F.D.[am]}$$$$V2.0)
12 | – | – | – | Ac-LPFFD-NH2

Reference: ChEMBL document CHEMBL1154492, “Synthesis and activity of fibrillogenesis peptide inhibitors related to the 17-21 beta-amyloid sequence” (Eur J Med Chem, 2009)
